Laboratory results as given in ChEMBL document CHEMBL1156239, “Synthesis, anticonvulsant and antimicrobial activities of some new 2-acetylnaphthalene derivatives” (Bioorg Med Chem, 2010).
≈ marks a conversion by molar mass, not a printed value. Calls of active or inactive are those of the source. The rule behind the calls is not given here.

Key:
Rattus norvegicus [1] = experiment: Neurotoxicity in Sprague-Dawley rat at 30 mg/kg, po after 2 hrs by rotarod test; assay type: toxicity, organism-based; set-up: dose 30 mg/kg, route oral; conditions: in vivo
Rattus norvegicus [2] = experiment: Anticonvulsant activity in Sprague-Dawley rat assessed as inhibition of maximal electroshock-induced seizures at 30 mg/kg, po after 2 hrs; assay type: functional, organism-based; set-up: dose 30 mg/kg
How it was run: (§1)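 Male albino Sprague-Dawley rats (105–130 g) given a single oral 30 mg/kg dose suspended in 0.5% methylcellulose; MES (60 Hz, 150 mA, 0.2 s, tetracaine-anesthetized eyes) at 0.25, 0.5, 1, 2 and 4 h; 4 rats per time point; scored protected/tested.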

[3] = Neurotoxicity in ip dosed CF1 mouse after 0.25 hrs by rotarod test; assay type: toxicity, organism-based; conditions: in vivo
How it was run: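 TD50 was determined at the time of peak effect in male albino animals. Compound was suspended in 0.5% methylcellulose and given ip. Neurotoxicity was read by rotarod in CF#1 mice and by positional sense, gait and stance in Sprague-Dawley rats. Groups of at least 8 received graded doses spanning 0–100% toxicity.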

Mus musculus [4] = experiment: Neurotoxicity in CF1 mouse at 100 mg/kg, ip after 4 hrs by rotarod test; assay type: toxicity, organism-based; set-up: dose 100 mg/kg, route intraperitoneal; conditions: in vivo
How it was run: (§2)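 Male albino CF#1 mice (18–25.5 g) dosed ip with compound suspended in 0.5% methylcellulose, 0.5 h or 4 h before testing; neurotoxicity assessed by rotarod, scored as number toxic/number tested.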

Mus musculus [5] = experiment: Neurotoxicity in CF1 mouse at 30 mg/kg, ip after 0.5 hrs by rotarod test; assay type: toxicity, organism-based; set-up: dose 30 mg/kg, route intraperitoneal; conditions: in vivo; how it was run: as §2
Rattus norvegicus [6] = experiment: Neurotoxicity in Sprague-Dawley rat at 30 mg/kg, po after 1 hr by rotarod test; assay type: toxicity, organism-based; set-up: dose 30 mg/kg, route oral; conditions: in vivo
Candida parapsilosis = experiment: Antifungal activity against Candida parapsilosis ATCC 22019 after 48 hrs by broth microdilution method; assay type: functional; conditions: Lodderomyces parapsilosis, ATCC 22019, 48 h
Pseudomonas aeruginosa = experiment: Antibacterial activity against Pseudomonas aeruginosa ATCC 27853 after 24 hrs by broth microdilution method; assay type: functional; conditions: ATCC 27853, 24 h
How it was run: (§3)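 Broth microdilution in Mueller Hinton broth; compound stocks in DMSO, diluted into test medium. Plates incubated at 35 °C and read visually after 24 h. MIC taken as lowest concentration preventing visible growth. Ampicillin reference.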

Rattus norvegicus [7] = experiment: Anticonvulsant activity in ip dosed Sprague-Dawley rat assessed as inhibition of maximal electroshock-induced seizures after 0.5 hrs; assay type: functional
Mus musculus [8] = experiment: Neurotoxicity in CF1 mouse assessed as hyperactivity at 300 mg/kg, ip after 0.5 hrs by rotarod test; assay type: toxicity, organism-based; set-up: dose 300 mg/kg, route intraperitoneal; conditions: in vivo
Rattus norvegicus [9] = experiment: Neurotoxicity in Sprague-Dawley rat at 30 mg/kg, ip after 0.25 hrs by rotarod test; assay type: toxicity, organism-based; set-up: dose 30 mg/kg, route intraperitoneal; conditions: in vivo
Mus musculus [10] = experiment: Anticonvulsant activity in CF1 mouse assessed as inhibition of maximal electroshock-induced seizures at 100 mg/kg, ip after 0.5 hrs; assay type: functional, organism-based; set-up: dose 100 mg/kg
How it was run: (§4)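 Male albino CF#1 mice (18–25.5 g), compound suspended in 0.5% methylcellulose, given ip 0.5 h or 4 h before test. Eyes treated with 0.5% tetracaine HCl in saline; corneal-type MES at 60 Hz, 50 mA for 0.2 s; protection scored as animals protected/tested.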

Rattus norvegicus [11] = experiment: Neurotoxicity in Sprague-Dawley rat at 30 mg/kg, ip after 2 hrs by rotarod test; assay type: toxicity, organism-based; set-up: dose 30 mg/kg, route intraperitoneal; conditions: in vivo
Mus musculus [12] = experiment: Anticonvulsant activity in CF1 mouse assessed as inhibition of maximal electroshock-induced seizures at 30 mg/kg, ip after 4 hrs; assay type: functional, organism-based; set-up: dose 30 mg/kg; how it was run: as §4
Rattus norvegicus [13] = experiment: Neurotoxicity in Sprague-Dawley rat at 30 mg/kg, po after 0.5 hrs by rotarod test; assay type: toxicity, organism-based; set-up: dose 30 mg/kg, route oral; conditions: in vivo
Mus musculus [14] = experiment: Neurotoxicity in CF1 mouse at 100 mg/kg, ip after 0.5 hrs by rotarod test; assay type: toxicity, organism-based; set-up: dose 100 mg/kg, route intraperitoneal; conditions: in vivo; how it was run: as §2
Rattus norvegicus [15] = experiment: Anticonvulsant activity in Sprague-Dawley rat assessed as time to peak effect for inhibition of maximal electroshock-induced seizures at 30 mg/kg, ip; assay type: functional; conditions: route intraperitoneal
Mus musculus [16] = experiment: Anticonvulsant activity in CF1 mouse assessed as inhibition of maximal electroshock-induced seizures at 30 mg/kg, ip after 0.5 hrs; assay type: functional, organism-based; set-up: dose 30 mg/kg; how it was run: as §4
Mus musculus [17] = experiment: Neurotoxicity in CF1 mouse assessed as ability to grasp rotarod at 300 mg/kg, ip after 4 hrs by rotarod test; assay type: toxicity, organism-based; set-up: dose 300 mg/kg, route intraperitoneal; conditions: in vivo
How it was run: (§5)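 Male albino CF#1 mice (18–25.5 g), free access to food and water except during testing, under NINDS Anticonvulsant Screening Program procedures. Compounds were suspended in 0.5% methylcellulose and given ip. Neurotoxicity was scored by rotarod 0.5 h and 4 h after dosing, at screening doses of 30, 100 or 300 mg/kg. Results are reported as affected/tested animals.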

Mus musculus [18] = experiment: Anticonvulsant activity in CF1 mouse assessed as inhibition of maximal electroshock-induced seizures at 300 mg/kg, ip after 4 hrs; assay type: functional, organism-based; set-up: dose 300 mg/kg; how it was run: as §4
Mus musculus [19] = experiment: Neurotoxicity in CF1 mouse assessed as mortality at 300 mg/kg, ip after 4 hrs by rotarod test; assay type: toxicity, organism-based; set-up: dose 300 mg/kg, route intraperitoneal; conditions: in vivo; how it was run: as §5
Rattus norvegicus [20] = experiment: Neurotoxicity in Sprague-Dawley rat assessed as time to peak effect at 75 mg/kg, ip by rotarod test; assay type: toxicity, organism-based; set-up: dose 75 mg/kg, route intraperitoneal; conditions: in vivo
Mus musculus [21] = experiment: Anticonvulsant activity in ip dosed CF1 mouse assessed as inhibition of maximal electroshock-induced seizures after 0.5 hrs; assay type: functional
Rattus norvegicus [22] = experiment: Neurotoxicity in Sprague-Dawley rat at 30 mg/kg, ip after 4 hrs by rotarod test; assay type: toxicity, organism-based; set-up: dose 30 mg/kg, route intraperitoneal; conditions: in vivo
Rattus norvegicus [23] = experiment: Anticonvulsant activity in Sprague-Dawley rat assessed as inhibition of maximal electroshock-induced seizures at 30 mg/kg, po after 1 hr; assay type: functional, organism-based; set-up: dose 30 mg/kg; how it was run: as §1
Mus musculus [24] = experiment: Neurotoxicity in CF1 mouse assessed as time to peak effect for ability to grasp rotarod at 150 mg/kg, ip by rotarod test; assay type: toxicity, organism-based; set-up: dose 150 mg/kg, route intraperitoneal; conditions: in vivo
Rattus norvegicus [25] = experiment: Neurotoxicity in Sprague-Dawley rat at 30 mg/kg, po after 0.25 hrs by rotarod test; assay type: toxicity, organism-based; set-up: dose 30 mg/kg, route oral; conditions: in vivo
Mus musculus [26] = experiment: Anticonvulsant activity in CF1 mouse assessed as time to peak effect for inhibition of maximal electroshock-induced seizures at 70 mg/kg, ip after 4 hrs; assay type: functional, organism-based; set-up: dose 70 mg/kg
Rattus norvegicus [27] = experiment: Neurotoxicity in Sprague-Dawley rat assessed as time to peak effect at 10 to 30 mg/kg, ip after 0.25 to 4 hrs by rotarod test; assay type: toxicity, organism-based; set-up: route intraperitoneal; conditions: in vivo
Enterococcus faecalis = experiment: Antibacterial activity against Enterococcus faecalis ATCC 29212 after 24 hrs by broth microdilution method; assay type: functional; conditions: ATCC 29212, 24 h; how it was run: as §3
[28] = Therapeutic index, ratio of TD50 for Sprague-Dawley rat to ED50 for Sprague-Dawley rat
How it was run: (§6)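 Ratio of TD50 to ED50, both from ip dosing at the time of peak effect, with groups of at least 8 per dose and Finney probit analysis. […] Toxicity was read by rotarod in mice and by positional sense, gait and stance in rats.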

Rattus norvegicus [29] = experiment: Neurotoxicity in Sprague-Dawley rat assessed as time to peak effect at 50 mg/kg, ip after 2 to 6 hrs by rotarod test; assay type: toxicity, organism-based; set-up: dose 50 mg/kg, route intraperitoneal; conditions: in vivo
[30] = Therapeutic index, ratio of TD50 for CF1 mouse to ED50 for CF1 mouse; how it was run: as §6
Staphylococcus aureus = experiment: Antibacterial activity against Staphylococcus aureus ATCC 25923 after 24 hrs by broth microdilution method; assay type: functional; conditions: ATCC 25923, 24 h; how it was run: as §3
Mus musculus [31] = experiment: Anticonvulsant activity in CF1 mouse assessed as time to peak effect for inhibition of maximal electroshock-induced seizures at 70 mg/kg, ip; assay type: functional; conditions: route intraperitoneal
Mus musculus [32] = experiment: Anticonvulsant activity in ip dosed CF1 mouse assessed as inhibition of ScM-induced seizures after 5 hrs; assay type: functional
Mus musculus [33] = experiment: Neurotoxicity in CF1 mouse assessed as ability to grasp rotarod at 300 mg/kg, ip after 0.5 hrs by rotarod test; assay type: toxicity, organism-based; set-up: dose 300 mg/kg, route intraperitoneal; conditions: in vivo; how it was run: as §2

CC(C)CC(=O)OC(Cn1ccnc1)c1ccc2ccccc2c1 (configuration not stated)
Activity (Rattus norvegicus [1]): Non-toxic
inhibition (Rattus norvegicus [2]): inactive
TD50 at 0.25 h [3]: 124 mg/kg
Activity (Mus musculus [4]): Non-toxic
Activity (Mus musculus [5]): Non-toxic
Activity (Rattus norvegicus [6]): Non-toxic
MIC (Candida parapsilosis): 64 µg/mL (≈ 199 µM)
MIC (Pseudomonas aeruginosa): > 1020 µg/mL
ED50 (Rattus norvegicus [7]): 20.4 mg/kg
Activity (Mus musculus [8]): Toxic
Activity (Rattus norvegicus [9]): Non-toxic
inhibition (Mus musculus [10]): Active
Activity (Rattus norvegicus [11]): Non-toxic
inhibition (Mus musculus [12]): inactive
Activity (Rattus norvegicus [13]): Non-toxic
Activity (Mus musculus [14]): Non-toxic
Time (Rattus norvegicus [15]): 0.5 h
inhibition (Mus musculus [16]): inactive
Activity (Mus musculus [17]): Toxic
inhibition (Mus musculus [18]): Active
Activity (Mus musculus [19]): Toxic
Time (Rattus norvegicus [20]): 0.5 h
ED50 (Mus musculus [21]): 38.5 mg/kg
Activity (Rattus norvegicus [22]): Non-toxic
inhibition (Rattus norvegicus [23]): inactive
Time (Mus musculus [24]): 0.25 h
Activity (Rattus norvegicus [25]): Non-toxic
Activity (Mus musculus [26]): inactive
Activity (Rattus norvegicus [27]): Non-toxic
MIC (Enterococcus faecalis): 64 µg/mL (≈ 199 µM)
selectivity ratio [28]: 2.76
Activity (Rattus norvegicus [29]): Non-toxic
selectivity ratio [30]: 3.22
MIC (Staphylococcus aureus): 8 µg/mL (≈ 24.8 µM)
Time (Mus musculus [31]): 0.5 h
ED50 (Mus musculus [32]): > 138 mg/kg
Activity (Mus musculus [33]): Toxic
